According to ChEMBL document CHEMBL2321691 (J Med Chem, 2013):
The source made the active and inactive calls. No cut-off for these calls is given here.

Legend:
A549 = test: Cytotoxicity against human A549 cells assessed as growth inhibition after 72 hrs by XTT assay; assay type: functional, cell-based; conditions: A549, 72 h
Summary of the method: (§1)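 Cells seeded at 1.5 x 10^3 per well (A549, HeLa, HT-29) or 3 x 10^3 (HL-60) in medium with 10% heat-inactivated FBS. Compound tested from 10-5 to 10-13 M for 72 h at 37 °C, then XTT readout. […] Triplicate wells, three experiments; mean ± S.D.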

Bos taurus = species on record: Bos taurus; test: Inhibition of bovine brain tubulin polymerization at 20 uM after 30 mins by spectrophotometry
Summary of the method: (§2)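 Bovine brain tubulin at 1.5 mg/mL, pH 6.7, in 0.1 M MES, 1 mM EGTA, 1 mM MgCl2, 1 mM β-ME, 1.5 mM GTP with ligand. Incubated 20 °C for 30 min, then on ice 10 min. Assembly read as the A450 rise on a shift from 4 to 38 °C; inhibition is plateau minus baseline against ligand-free control. IC50 from monoexponential fits.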

HL-60 = test: Cytotoxicity against human HL60 cells assessed as growth inhibition after 72 hrs by XTT assay; assay type: functional, cell-based; conditions: HL-60, 72 h; summary of the method: as §1
HeLa [1] = test: Cytotoxicity against human HeLa cells assessed as growth inhibition after 72 hrs by XTT assay
HT-29 = test: Cytotoxicity against human HT-29 cells assessed as growth inhibition after 72 hrs by XTT assay; assay type: functional, cell-based; conditions: HT-29, 72 h; summary of the method: as §1
[2] = Inhibition of bovine brain tubulin polymerization after 30 mins by spectrophotometry; design: species or system Bos taurus; summary of the method: as §2
HeLa [3] = test: Inhibition of microtubule system in human HeLa cells at 10 nM after 18 hrs by confocal microscopic analysis; assay type: cell-based
Summary of the method: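 HeLa cells grown on poly-L-lysine coverslips and treated 18 h at 10^-8 M. Washed in HPEM (pH 6.6), fixed 15 min in 4% paraformaldehyde, permeabilized with 0.5% Triton X-100. Stained with anti-α-tubulin (1:150, 1 h), then CY3 anti-mouse IgG (1:100, 1 h, 4 °C). Imaged by confocal microscopy; representative of at least three experiments.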

Compound	IC50 (A549) [µM]	inhibition (Bos taurus) [%]	IC50 (HL-60) [µM]	IC50 (HeLa [1]) [µM]	IC50 (HT-29) [µM]	IC50 [2] [µM]	inhibition (HeLa [3])
C=C(c1cc(OC)c(OC)c(OC)c1)c1ccc2[nH]ccc2c1	9	36	3.6	2.1	5.1		
C=C(c1ccc2c(ccn2C)c1)c1ccc(OC)c(OC)c1OC	0.73	97	0.28	0.032	0.31	4.7	
COc1ccc(C(=CC=O)c2ccc3c(c2)c(C=O)cn3C)c(OC)c1OC	0.35	98	0.3	0.3	0.3	5.9	
C=C(c1ccc2c(c1)c(C#N)cn2C)c1ccc(OC)c(OC)c1OC	0.36	89	0.027	0.032	0.032	2.2	
C=C(c1ccc2c(c1)c(C=O)cn2C)c1ccc(OC)c(OC)c1OC	1.8	98	0.032	0.032	0.23	4	Active
C=C(c1cc(OC)c(OC)c(OC)c1)c1ccc2c(c1)c(C=NN)cn2C	3.2	12	0.18	0.038	0.3		
COc1cc(/C(=C\C=O)c2ccc3c(c2)c(C=O)cn3C)cc(OC)c1OC	0.32	96	0.029	0.03	0.17		
COc1cc(C(=CC=O)c2ccc3c(c2)c(C=O)cn3C)cc(OC)c1OC	0.34	88	0.033	0.031	0.22	7	
COc1cc(C(O)c2nc3ccc(Br)cc3n2C)cc(OC)c1OC (stereo not given)	> 10	22	> 10	> 10	> 10		
COc1cc(C(C)c2ccc3[nH]ccc3c2)cc(OC)c1OC (stereo not given)	4.9	5	3.4	2.3	3.3		
C=C(c1cc(OC)c(OC)c(OC)c1)c1ccc2c(c1)c(CO)cn2C	3.2	32	0.25	0.31	2		
C=C(c1ccc2c(c1)c(CO)cn2C)c1ccc(OC)c(OC)c1OC	0.44	32	0.22	0.3	0.46		
COc1cc(C(C)c2ccc3[nH]cc(C=O)c3c2)cc(OC)c1OC (stereo not given)	9.1	0	5.4	5.8	5.8		
COc1ccc(C(=O)c2ccc3c(c2)c(C#N)cn3C)c(OC)c1OC	2	40	0.29	0.27	0.31		
COc1cc(C(=O)c2ccc3c(c2)c(C(=O)O)cn3C)cc(OC)c1OC	> 10	2	> 10	7	> 10		
COc1cc(C(=O)c2ccc3ocnc3c2)cc(OC)c1OC	10	0	0.47	0.34	2.8		

Compound	IC50 (A549) [µM]	inhibition (Bos taurus) [%]	IC50 (HL-60) [µM]	IC50 (HeLa [1]) [µM]	IC50 (HT-29) [µM]	IC50 [2] [µM]	inhibition (HeLa [3])
C=C(c1cc(OC)c(OC)c(OC)c1)c1ccc2c(c1)c(C=NO)cn2C	0.03	93	0.021	0.0062	0.033	2.6	Active
C=C(c1cc(OC)c(OC)c(OC)c1)c1ccc2c(c1)c(C=O)cn2C	3	100	0.028	0.02	0.062	0.9	Active
COc1ccc(C(=O)c2ccc3c(ccn3C)c2)c(OC)c1OC	0.38	100	0.24		0.24	0.4	
C=C(c1ccc2c(c1)c(C=NO)cn2C)c1ccc(OC)c(OC)c1OC	0.29	95	0.27	0.034	0.32	4	
C=C(c1cc(OC)c(OC)c(OC)c1)c1ccc2c(c1)c(C(=O)O)cn2C	1.1	91	1.1	0.88	0.55	5	
C=C(c1cc(OC)c(OC)c(OC)c1)c1ccc2c(ccn2C)c1	0.028	96	0.0028	0.0027	0.0031	0.7	
COc1cc(C(C)c2ccc3c(c2)c(C)cn3C)cc(OC)c1OC (stereo not given)	0.32	90	0.28	0.31	0.31		
COc1cc(C(=O)c2nc3ccc(Br)cc3n2C)cc(OC)c1OC	10	37	2.4	2.3	2.7		
COc1cc(C(=O)c2nc3cc(Br)ccc3n2C)cc(OC)c1OC	0.4	37	0.029	0.19	0.34		
COc1ccc(C(C)c2ccc3c(ccn3C)c2)c(OC)c1OC (stereo not given)	0.47	87	0.37	0.31	0.33		
COc1ccc(C(=O)c2ccc3c(c2)c(C=O)cn3C)c(OC)c1OC	> 10	73	0.78	0.78	5.3		
COc1cc(C(=O)c2ccc3c(ccn3C)c2)cc(OC)c1OC	0.19	98	0.027	0.025	0.027	7.9	
COc1cc(C(O)c2nc3cc(Br)ccc3n2C)cc(OC)c1OC (stereo not given)	> 10	2	> 10	> 10	> 10		
COc1cc(C(=O)c2ccc3c(c2)c(C=O)cn3C)cc(OC)c1OC	> 10	61	0.31	0.32	3	16.9	
COc1ccc(C(C)c2ccc3c(c2)c(C=NN)cn3C)c(OC)c1OC (stereo not given)	> 10	0	1.8	0.43	3.2		
